Residues, ends and D or L forms follow the SMILES beside them.
Organism: Rattus norvegicus
Assay: Dose required for the two fold increase in the dose of AII to produce the same elevation in blood pressure as in the control period.
Format: functional
Conditions: not given
Outline: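 Rat blood pressure assay in vivo, using 250-g rats. ID50 is the antagonist dose, in ng/rat per min, that requires a twofold increase in the AII dose to give the same blood pressure rise as in the control period.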

Compared with CC[C@H](C)[C@H](NC(=O)[C@H](Cc1ccc(O)cc1)NC(=O)[C@@H](NC(=O)[C@@H](CCCNC(=N)N)NC(=O)CNC)C(C)C)C(=O)N[C@@H](Cc1c[nH]cn1)C(=O)N1CCC[C@@H]1C(=O)NC(Cc1c[nH]c2ccccc12)C(=O)O (stereo in doubt) [listing 1 of 2 here], CC[C@H](C)[C@H](NC(=O)[C@H](Cc1ccc(O)cc1)NC(=O)[C@@H](NC(=O)[C@H](CCCNC(=N)N)NC(=O)CNC)C(C)C)C(=O)N[C@@H](Cc1c[nH]cn1)C(=O)N1CCC[C@H]1C(=O)N[C@H](Cc1ccc2ccccc2c1)C(=O)O is higher in ID50: 10 ng min-1 rat-1 for the first, 25 ng min-1 rat-1 for the second.

Compared with CC[C@H](C)[C@H](NC(=O)[C@H](Cc1ccc(O)cc1)NC(=O)[C@@H](NC(=O)[C@H](CCCNC(=N)N)NC(=O)CNC)C(C)C)C(=O)N[C@@H](Cc1c[nH]cn1)C(=O)N1CCC[C@H]1C(=O)N[C@](C)(Cc1ccccc1)C(=O)O, CC[C@H](C)[C@H](NC(=O)[C@H](Cc1ccc(O)cc1)NC(=O)[C@@H](NC(=O)[C@H](CCCNC(=N)N)NC(=O)CNC)C(C)C)C(=O)N[C@@H](Cc1c[nH]cn1)C(=O)N1CCC[C@H]1C(=O)N[C@H](Cc1ccccc1)C(N)=O is higher in ID50: 10 ng min-1 rat-1 for the first, 12.5 ng min-1 rat-1 for the second.

CC[C@H](C)[C@H](NC(=O)[C@H](Cc1ccc(O)cc1)NC(=O)[C@@H](NC(=O)[C@H](CCCNC(=N)N)NC(=O)CNC)C(C)C)C(=O)N[C@@H](Cc1c[nH]cn1)C(=O)N1CCC[C@H]1C(=O)N[C@H](Cc1ccc(Cl)cc1)C(=O)O gave an ID50 of 25 ng min-1 rat-1.

The molecules below were run against Angiotensin II receptor (Homo sapiens) (UniProt P30556+P50052) (assay: In vitro angiotensin II-like activity, expressed as percent relative to angiotensin II, measured in the rabbit aorta strip assay). Conditions: Oryctolagus cuniculus.
Format: functional, tissue-based

CC[C@H](C)[C@H](NC(=O)[C@@H]1CCCN1C(=O)[C@H](Cc1c[nH]cn1)NC(=O)[C@@H](NC(=O)[C@@H](Cc1ccc(O)cc1)NC(=O)[C@@H](NC(=O)[C@@H](CCCN=C(N)N)NC(=O)CNC)C(C)C)[C@@H](C)CC)C(=O)O and CC[C@H](C)[C@H](NC(=O)[C@@H]1CCCN1C(=O)[C@@H](Cc1c[nH]cn1)NC(=O)[C@@H](NC(=O)[C@@H](Cc1ccc(O)cc1)NC(=O)[C@@H](NC(=O)[C@H](CCCN=C(N)N)NC(=O)CNC)C(C)C)[C@@H](C)CC)C(=O)O are the same in Biological activity: -0% for the first, -0% for the second.

CC[C@H](C)[C@H](NC(=O)[C@H](Cc1ccc(O)cc1)NC(=O)[C@@H](NC(=O)[C@@H](CCCNC(=N)N)NC(=O)CNC)C(C)C)C(=O)N[C@@H](Cc1c[nH]cn1)C(=O)N1CCC[C@@H]1C(=O)N[C@@H](Cc1ccc2ccccc2c1)C(=O)O and CC[C@H](C)[C@H](NC(=O)[C@H](Cc1ccc(O)cc1)NC(=O)[C@@H](NC(=O)[C@@H](CCCNC(=N)N)NC(=O)CNC)C(C)C)C(=O)N[C@@H](Cc1c[nH]cn1)C(=O)N1CCC[C@@H]1C(=O)N[C@H](Cc1ccc(Cl)cc1)C(=O)O are the same in Biological activity: -0% for the first, -0% for the second.

CC[C@H](C)[C@H](NC(=O)[C@H](Cc1ccc(O)cc1)NC(=O)[C@@H](NC(=O)[C@@H](CCCN=C(N)N)NC(=O)[C@@H](N)CC(=O)O)C(C)C)C(=O)NC(Cc1c[nH]cn1)C(=O)N1CCC[C@@H]1C(=O)N[C@@H](C(=O)O)[C@@H](C)CC (stereo in doubt) [listing 1 of 2 here] and CC[C@H](C)[C@H](NC(=O)[C@@H]1CCCN1C(=O)[C@H](Cc1c[nH]cn1)NC(=O)[C@@H](NC(=O)[C@H](Cc1ccc(O)cc1)NC(=O)[C@H](NC(=O)[C@H](CCCN=C(N)N)NC(=O)CNC)C(C)C)[C@@H](C)CC)C(=O)O are the same in Biological activity: -0% for the first, -0% for the second.

Compared with CC[C@H](C)[C@H](NC(=O)[C@H](Cc1ccc(O)cc1)NC(=O)[C@@H](NC(=O)[C@H](CCCN=C(N)N)NC(=O)[C@@H](N)CC(=O)O)C(C)C)C(=O)N[C@@H](Cc1c[nH]cn1)C(=O)N1CCC[C@H]1C(=O)N[C@@H](Cc1ccc(O)cc1)C(=O)O (H-DRVYIHPY-OH), CC[C@H](C)[C@H](NC(=O)[C@H](Cc1ccc(O)cc1)NC(=O)[C@@H](NC(=O)[C@@H](CCCNC(=N)N)NC(=O)CNC)C(C)C)C(=O)N[C@@H](Cc1c[nH]cn1)C(=O)N1CCC[C@@H]1C(=O)N[C@H](Cc1ccc(B(O)O)cc1)C(=O)O is lower in Biological activity: 100% for the first, -0% for the second.

CC[C@H](C)[C@H](NC(=O)[C@H](Cc1ccc(O)cc1)NC(=O)[C@@H](NC(=O)[C@@H](CCCNC(=N)N)NC(=O)CNC)C(C)C)C(=O)N[C@@H](Cc1c[nH]cn1)C(=O)N1CCC[C@@H]1C(=O)N[C@H](Cc1ccccc1)C(N)=O and CC[C@H](C)[C@H](NC(=O)[C@H](Cc1ccc(O)cc1)NC(=O)[C@@H](NC(=O)[C@@H](CCCNC(=N)N)NC(=O)CNC)C(C)C)C(=O)N[C@@H](Cc1c[nH]cn1)C(=O)N1CCC[C@@H]1C(=O)N[C@](C)(Cc1ccccc1)C(=O)O are the same in Biological activity: -0% for the first, -0% for the second.

CC[C@H](C)[C@H](NC(=O)[C@@H]1CCCN1C(=O)[C@H](Cc1c[nH]cn1)NC(=O)[C@H](NC(=O)[C@@H](Cc1ccc(O)cc1)NC(=O)[C@@H](NC(=O)[C@H](CCCN=C(N)N)NC(=O)CNC)C(C)C)C(C)C)C(=O)O and CC[C@H](C)[C@H](NC(=O)[C@@H]1CCCN1C(=O)[C@H](Cc1c[nH]cn1)NC(=O)[C@@H](NC(=O)[C@@H](Cc1ccc(O)cc1)NC(=O)[C@@H](NC(=O)[C@H](CCCN=C(N)N)NC(=O)CNC)C(C)C)[C@@H](C)CC)C(=O)O are the same in Biological activity: -0% for the first, -0% for the second.

CC[C@H](C)[C@H](NC(=O)[C@H](Cc1ccc(O)cc1)NC(=O)[C@@H](NC(=O)[C@@H](CCCNC(=N)N)NC(=O)CNC)C(C)C)C(=O)N[C@@H](Cc1c[nH]cn1)C(=O)N1CCC[C@@H]1C(=O)NC(Cc1c[nH]c2ccccc12)C(=O)O (stereo in doubt) [listing 2 of 2 here] and CC[C@H](C)[C@H](NC(=O)[C@H](Cc1ccc(O)cc1)NC(=O)[C@@H](NC(=O)[C@@H](CCCNC(=N)N)NC(=O)CNC)C(C)C)C(=O)NC(Cc1c[nH]cn1)C(=O)N1CCC[C@@H]1C(=O)N[C@@H](C(=O)O)C(C)C (stereo in doubt) are the same in Biological activity: -0% for the first, -0% for the second.

CC[C@H](C)[C@H](NC(=O)C(C)NC(=O)[C@H](Cc1c[nH]cn1)NC(=O)[C@H](NC(=O)[C@@H](Cc1ccc(O)cc1)NC(=O)[C@@H](NC(=O)[C@H](CCCNC(=N)N)NC(=O)[C@@H](N)CC(=O)O)C(C)C)C(C)C)C(=O)O (stereo in doubt) and CC[C@H](C)[C@H](NC(=O)[C@@H](Cc1ccc(O)cc1)NC(=O)[C@@H](NC(=O)[C@H](CCCNC(=N)N)NC(=O)CNC)C(C)C)C(=O)N[C@@H](Cc1c[nH]cn1)C(=O)N1CCC[C@H]1C(=O)N[C@@H](C(=O)O)C(C)C are the same in Biological activity: -0% for the first, -0% for the second.

These molecules were tested on Rattus norvegicus (assay: In vivo AII-like activity, expressed as percent activity relative to AII (angiotensin II), measured in rat blood pressure assay). Conditions: not given.
Format: functional
Outline: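 Rat blood pressure assay in vivo. Residual agonist activity is expressed as percent activity relative to AII.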

Compared with CC[C@H](C)[C@H](NC(=O)[C@H](Cc1ccc(O)cc1)NC(=O)[C@@H](NC(=O)[C@@H](CCCN=C(N)N)NC(=O)[C@@H](N)CC(=O)O)C(C)C)C(=O)NC(Cc1c[nH]cn1)C(=O)N1CCC[C@@H]1C(=O)N[C@@H](C(=O)O)[C@@H](C)CC (stereo in doubt) [listing 2 of 2 here], CC[C@H](C)[C@H](NC(=O)[C@H](Cc1ccc(O)cc1)NC(=O)[C@@H](NC(=O)[C@H](CCCN=C(N)N)NC(=O)[C@@H](N)CC(=O)O)C(C)C)C(=O)N[C@@H](Cc1c[nH]cn1)C(=O)N1CCC[C@H]1C(=O)N[C@H](C(=O)O)C(C)C (H-DRVYIHPV-OH) is higher in Biological activity: 0.014% for the first, 0.5% for the second.

First: CC(C)[C@H](NC(=O)[C@H](CCCNC(=N)N)NC(=O)[C@@H](N)CC(N)=O)C(=O)N[C@@H](Cc1ccc(O)cc1)C(=O)N1CCC[C@@H]1C(=O)N[C@@H](Cc1c[nH]cn1)C(=O)N1CCC[C@H]1C(=O)N[C@@H](Cc1ccccc1)C(=O)O
Second: CC(C)[C@H](NC(=O)[C@H](CCCN=C(N)N)NC(=O)[C@@H](N)CC(N)=O)C(=O)N[C@@H](Cc1ccc(O)cc1)C(=O)N1CCC[C@H]1C(=O)N[C@@H](Cc1c[nH]cn1)C(=O)N1CCC[C@H]1C(=O)N[C@@H](Cc1ccccc1)C(=O)O
The Biological activity of the first is lower: 0.05% for the first, 10% for the second.

Compared with COC(=O)[C@H](Cc1ccccc1)NC(=O)[C@@H]1CCCN1C(=O)[C@H](Cc1c[nH]cn1)NC(=O)[C@@H](NC(=O)[C@H](Cc1ccc(O)cc1)NC(=O)[C@@H](NC(=O)[C@H](CCCN=C(N)N)NC(=O)[C@@H](N)CC(N)=O)C(C)C)C(C)C (H-NRVYVHPF-OMe), CC(C)[C@H](NC(=O)[C@H](CCCN=C(N)N)NC(=O)[C@@H](N)CC(N)=O)C(=O)N[C@@H](Cc1ccc(O)cc1)C(=O)N[C@H](C(=O)N[C@@H](Cc1c[nH]cn1)C(=O)N1CCC[C@H]1C(=O)N[C@@H](Cc1ccccc1)C(N)=O)C(C)C (H-NRVYVHPF-NH2) is lower in Biological activity: 10% for the first, 3% for the second.

Going from CC[C@H](C)[C@H](NC(=O)[C@H](Cc1ccc(O)cc1)NC(=O)[C@@H](NC(=O)[C@H](CCCN=C(N)N)NC(=O)[C@@H](N)CC(=O)O)C(C)C)C(=O)N[C@@H](Cc1c[nH]cn1)C(=O)N1CCC[C@H]1C(=O)N[C@@](C)(Cc1ccccc1)C(=O)O to CC[C@H](C)[C@H](NC(=O)[C@H](Cc1ccc(O)cc1)NC(=O)[C@@H](NC(=O)[C@H](CCCN=C(N)N)NC(=O)[C@@H](N)CC(=O)O)C(C)C)C(=O)N[C@@H](Cc1c[nH]cn1)C(=O)N1CCC[C@H]1C(=O)N[C@@H](Cc1ccc(N)cc1)C(=O)O, the Biological activity falls from 80% to 53%.

First: CC[C@H](C)[C@H](NC(=O)[C@H](Cc1ccc(O)cc1)NC(=O)[C@@H](NC(=O)[C@H](CCCN=C(N)N)NC(=O)[C@@H](N)CC(=O)O)C(C)C)C(=O)N[C@@H](Cc1c[nH]cn1)C(=O)N1CCC[C@H]1C(=O)N[C@@H](Cc1ccc(O)cc1)C(=O)O (H-DRVYIHPY-OH)
Second: CC[C@H](C)[C@H](NC(=O)[C@H](Cc1ccc(O)cc1)NC(=O)[C@@H](NC(=O)[C@H](CCCN=C(N)N)NC(=O)[C@@H](N)CC(=O)O)C(C)C)C(=O)N[C@@H](Cc1c[nH]cn1)C(=O)N1CCC[C@H]1C(=O)N[C@@H](Cc1ccc(Br)cc1)C(=O)O
The Biological activity of the first is higher: 83% for the first, 50% for the second.

Going from CC[C@H](C)[C@H](NC(=O)[C@H](Cc1ccc(O)cc1)NC(=O)[C@@H](NC(=O)[C@H](CCCNC(=N)N)NC(=O)[C@@H](N)CC(=O)O)C(C)C)C(=O)N[C@@H](Cc1c[nH]cn1)C(=O)N1CCC[C@H]1C(=O)N[C@@H](C(=O)O)[C@@H](C)CC to CC[C@H](C)[C@H](NC(=O)[C@H](Cc1ccc(O)cc1)NC(=O)[C@@H](NC(=O)[C@H](CCCN=C(N)N)NC(=O)[C@@H](N)CC(=O)O)C(C)C)C(=O)N[C@@H](Cc1c[nH]cn1)C(=O)N1CCC[C@H]1C(=O)N[C@@H](Cc1c[nH]c2ccccc12)C(=O)O (H-DRVYIHPW-OH), the Biological activity rises from 0.72% to 22.2%.

Work on CC(C)[C@H](NC(=O)[C@H](CCCN=C(N)N)NC(=O)[C@@H](N)CC(N)=O)C(=O)N[C@H](Cc1ccc(O)cc1)C(=O)N[C@H](C(=O)N[C@@H](Cc1c[nH]cn1)C(=O)N1CCC[C@H]1C(=O)N[C@@H](Cc1ccccc1)C(=O)O)C(C)C yielded a Biological activity of 0.03%.

Reference: ChEMBL document CHEMBL1124265, “Effects of D-amino acid substitution on antagonist activities of angiotensin II analogues” (J Med Chem, 1988)
